Most compounds without a hit are left out; they make up all but 1.3% or so of the library.
TDP2 absorb = human TDP2 enzyme inhibitors, primary screen, biochemical, epi absorbance, recombinant enzyme. Tyrosyl-DNA phosphodiesterase 2 (Homo sapiens), O95551. T5PNP hydrolysis, p-nitrophenol absorbance 415 nm. inhibition, % at 12.8 µM. 370,000 compounds, 0.34% hits;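 active means inhibition above the mean of all tested compounds plus 3 SD, set per campaign, cut at about 25% in these data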;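 further: 0% = DMSO with enzyme and 100% = buffer with substrate but no TDP2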
Target sequence (O95551 whole entry, looked up): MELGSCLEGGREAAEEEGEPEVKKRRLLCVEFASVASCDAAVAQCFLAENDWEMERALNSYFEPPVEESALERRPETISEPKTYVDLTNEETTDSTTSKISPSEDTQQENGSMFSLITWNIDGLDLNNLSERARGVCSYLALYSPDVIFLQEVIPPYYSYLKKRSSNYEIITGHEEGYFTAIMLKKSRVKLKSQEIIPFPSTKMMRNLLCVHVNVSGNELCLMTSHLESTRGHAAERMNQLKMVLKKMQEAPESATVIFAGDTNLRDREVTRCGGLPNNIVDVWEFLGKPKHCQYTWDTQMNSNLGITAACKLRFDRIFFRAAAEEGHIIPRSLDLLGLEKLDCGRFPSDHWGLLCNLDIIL
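Incubation: 2 h at 37 °C; Test system: recombinant human TDP2; Quantity: enzyme 120 nM; Read-out basis: percent inhibition; Medium: 50 mM Tris-HCl pH 7.5 with Mg2+, KCl, DTT, BSA; Repeats: single replicate; Compound: 12.8 µM single point, 1% DMSO; Signal: epi absorbance; Reagent: 5 mM T5PNP chromogenic substrate; Benchmarks: no-enzyme high, DMSO-plus-enzyme low.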
UCH37 inh = inhibitors of human UCH37 deubiquitinase, primary screen, biochemical, Ub-AMC cleavage, fluorescence; purified proteasome/UCH37; inhibition, % (no concentration beside the values); AID 588478, 2011; 330,000 compounds, 0.33% hits;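 active means mean inhibition over replicate wells above about 20%, limit read from the data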;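 further: 0% = compound-free wells with enzyme and 100% = wells lacking proteasome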
Target sequence (Q9Y5K5 whole entry, looked up): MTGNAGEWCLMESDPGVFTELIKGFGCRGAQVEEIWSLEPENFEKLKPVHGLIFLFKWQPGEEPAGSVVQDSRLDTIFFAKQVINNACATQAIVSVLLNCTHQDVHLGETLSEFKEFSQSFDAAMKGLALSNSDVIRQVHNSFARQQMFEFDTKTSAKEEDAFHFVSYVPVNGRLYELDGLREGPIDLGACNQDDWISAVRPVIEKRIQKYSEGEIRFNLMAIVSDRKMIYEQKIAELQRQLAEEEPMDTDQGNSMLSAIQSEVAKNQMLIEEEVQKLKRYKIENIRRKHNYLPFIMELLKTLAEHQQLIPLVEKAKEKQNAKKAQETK
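Material: Human UCH37 enzyme supplied as purified proteasome complex | Schedule: 30 min compound-proteasome preincubation then 25 min substrate reaction, room temperature | Detection: AMC fluorescence from Ub-AMC cleavage, excitation 355 nm, emission 460 nm | Benchmarks: Wells without proteasome as full block, compound-free enzyme plus substrate as uninhibited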
Casp6 inh = human caspase-6 inhibitors, primary screen, biochemical, VEID-R110 fluorescence, single point, set 2 | 350,000 compounds, 0.53% hits | inhibition, % at 12.5 µM | purified caspase-6, Z-VEID-R110 cleavage fluorescence | P55212;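 active means mean inhibition across replicates at least about 35%, with every replicate also reaching that limit, limit read from the data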;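 further: 0% = median of neutral control wells and 100% = no fluorescence left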
NSD2 HMT inh = NSD2 histone methyltransferase inhibitors, primary screen, biochemical, AlphaScreen, single concentration, set 2; Histone-lysine N-methyltransferase NSD2 (Homo sapiens), O96028; NSD2 peptide methylation, 120 min; inhibition, % at 12.5 µM; 310,000 compounds, 0.54% hits; AID 743445, 2014; in the data active means inhibition above about 50%
LEDGF integ inh = blockers of LEDGF/p75-dependent integrase strand transfer – biochemical, TR-FRET, high throughput, primary screen; HIV-1 integrase (with human LEDGF/p75); TR-FRET IN-LEDGF/p75 DNA integration, Eu/Cy5; inhibition, % at 3.7 µM; 370,000 compounds, 0.64% hits; AID 743269, 2014;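 active means inhibition above the screen-wide mean plus 3 SD, cut at about 13% in these data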;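 further: signal is the Cy5 over europium emission ratio at 671 and 618 nm; 0% = plate median of compound wells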
Numbers without * were called inactive; nt = not tested or not shown.

SMILES	TDP2 absorb	UCH37 inh	Casp6 inh	NSD2 HMT inh	LEDGF integ inh
N#C/C(=C/c1ccc(O)c(O)c1)c1nc2ccccc2[nH]1	-6	nt	34	67*	7
Cc1ccc2nc(NN=Cc3ccc([N+](=O)[O-])o3)nc(-c3ccccc3)c2c1	nt	4	nt	nt	nt
Nc1c(N2CCCC2)cc(Cl)c2nonc12	nt	87*	nt	nt	nt
COc1ccc(/C=C2\SC(=O)NC2=S)cc1OC	1	16	45*	7	-2
COc1ccc(Br)cc1C=NNC(=O)CN1CCCCC1	nt	6	nt	nt	nt
COc1ccc(CNC(=O)c2c(C)oc3c2C(=O)c2ccccc2C3=O)cc1	16	11	5	nt	4
COc1ccc(C(=O)NN=Cc2ccccn2)cc1OC	nt	3	nt	nt	nt
O=C(O)COc1ccc(/C=C/C(=O)c2ccc(C3CCCCC3)cc2)cc1	1	nt	29	31	2
O=C1C(=Cc2cn(-c3ccccc3)nc2-c2ccc(OCc3ccc(Cl)cc3)cc2)SC(=S)N1CCS(=O)(=O)O	-5	nt	46*	nt	-1
O=C(NC1CCCCCCC1)c1c(O)c2ccccc2[nH]c1=O	-7	2	nt	-2	9
Cc1ccc(-n2c(C)cc(C=NNC(=O)c3ccc(CN4CCOCC4)cc3)c2C)cc1	nt	3	nt	nt	nt
O=C1ON=C(c2ccccc2)/C1=C/c1ccc(O)c(O)c1	-9	3	6	24	2
COc1ccc(C=CC(=O)c2ccc(OCc3ccccc3)c(OC)c2)cc1OC	-12	nt	nt	1	-10
Oc1ccccc1N=Nc1ccccc1O	0	7	2	21	-6
CN1CCN(CC(=O)n2c3c(c4ccccc42)CCCC3)CC1	29*	8	nt	7	-4
Cc1ccc(S(=O)(=O)NC(C(=O)N2CCOCCOCCOCC2)C(C)C)cc1 (configuration not stated)	-11	1	0	-2	2
Cc1ccc(-n2ncc(C#N)c2N=CN2CCN(C)CC2)cc1	nt	3	nt	nt	nt
CCOc1cccc(-c2c(C(=O)NN=C(C)c3ccncc3)nnn2-c2nonc2N)c1	nt	2	nt	nt	nt
O=C(O)CN1C(=O)/C(=C\C(Br)=C\c2ccccc2)SC1=S	12	12	19	55*	3
Cc1ccc(C=NNC(=O)Cn2nccc2C)o1	nt	3	nt	nt	nt
O=C(/C=C/c1ccc(Cl)cc1)Nc1nccs1	-5	-3	64*	16	-7
COc1ccc(C(=O)NN=Cc2ccc(N(C)c3ccccc3)cc2)cc1	nt	-275	nt	nt	nt
Cc1nnc(NC(=O)CSc2ccc(-c3ccco3)nn2)s1	-6	4	35*	10	5
CS(=O)(=O)C1=NSC2=NC(=O)/C(=C\c3cccn3-c3ccccc3Cl)C(=N)N21	-4	6	41*	30	3
O=C(O)c1ccc(Nc2ccc([N+](=O)[O-])c3nonc23)cc1	13	24*	14	3	-4
SMILES	TDP2 absorb	UCH37 inh	Casp6 inh	NSD2 HMT inh	LEDGF integ inh
CCN1CCN(c2sc(S(=O)(=O)CC)nc2S(=O)(=O)c2ccc(C)cc2)CC1	-2	nt	-1	2	-1
CCOc1ccc(S(=O)(=O)Nc2ccccc2C(=O)NN=Cc2c(OC)ccc3ccccc23)cc1	nt	-9	nt	nt	nt
Cc1cc(C)c(C=Nn2c(C)cc(C)c(C#N)c2=O)c(C)c1	nt	1	nt	nt	nt
Cc1ccc(C(=O)O)cc1-c1ccc(C=C2C(=O)c3ccccc3C2=O)o1	-4	nt	37*	55*	5
CN(C)c1ccc(CNCCC(Cc2ccccc2)c2ccco2)cc1 (configuration not stated)	-1	2	-1	57*	8
COC(=O)[C@]12CCCCC=C1N(Cc1ccccc1)C(=O)[C@H](CC(=O)NCC13CC4CC(CC(C4)C1)C3)C2	-3	nt	54*	nt	3
CC(=O)c1cccc(N(CC(=O)NCC2CCCO2)C(=O)CCC(=O)Nc2cc(C)on2)c1 (configuration not stated)	-7	-3	nt	-5	-3
CN1C(=O)CC(Sc2ccccc2C(=O)O)C1=O (configuration not stated)	-5	0	35*	-2	-8
COCCN=c1scc(-c2cccs2)n1N=Cc1ccc(O)c(O)c1O	nt	2	nt	nt	nt
CCOC(=O)c1ccc(S(=O)(=O)N2CCN(C(C)=O)CC2)cc1	1	5	0	-3	1
COc1ccccc1N(CC(=O)NN=Cc1ccc(SC)cc1)S(C)(=O)=O	nt	-10	nt	nt	nt
CC1(Oc2cnc(Cl)c3ccccc23)CCN(Cc2ccc(OC(F)(F)F)cc2)C1 (configuration not stated)	-2	nt	46*	6	-3
COC(=O)c1ccc(C(O)=C(C#N)c2nc3ccccc3s2)cc1	nt	13	nt	nt	nt
Cc1cc(CNC(=O)C(C)n2cc([N+](=O)[O-])cn2)c2ccccc2n1 (configuration not stated)	12	-4	2	-3	-4
Cc1ccc(S(=O)(=O)N(C)C[C@@H]2Oc3cc(C#Cc4ccccc4)ccc3S(=O)(=O)N([C@@H](C)CO)C[C@@H]2C)cc1	nt	nt	39*	nt	nt
O=C(CC1S/C(=N/N=Cc2ccco2)NC1=O)Nc1cccc(Cl)c1Cl (configuration not stated)	nt	4	nt	nt	nt
O=C(COc1ccccc1)NN=Cc1sc(=O)n(Cc2cccc(C(=O)O)c2)c1Cl	nt	8	nt	nt	nt
CCc1cc(C(Cc2ccc3ccccc3n2)=NO)c(O)cc1O	nt	4	nt	nt	nt
COc1c(O)c(O)c2oc(-c3ccccc3)cc(=O)c2c1OC	-5	2	8	nt	-8
O=C(COC(=O)c1ccc([N+](=O)[O-])o1)Nc1ncc(Cl)cc1Cl	-2	nt	61*	19	1
O=C(O)/C=C1\NC(=O)c2ccccc21	-11	5	nt	0	-1
NC1=C(Cl)C(=O)c2ccccc2C1=O	19	nt	97*	nt	0
COc1ccccc1NC1=C(NC(C)=O)C(=O)c2ccccc2C1=O	2	13	11	31	2
Cc1cc(O)c(C(C)C)cc1N=Nc1ccccc1C(=O)O	-6	19	5	10	2
O=[N+]([O-])c1cccc(-n2cccc2C=NNc2nc(N3CCCCC3)nc(N3CCCCC3)n2)c1	nt	5	nt	nt	nt
SMILES	TDP2 absorb	UCH37 inh	Casp6 inh	NSD2 HMT inh	LEDGF integ inh
Cc1nn(CCc2nc(-c3ccco3)cs2)c2[nH]c(=O)cc(C(F)(F)F)c12	3	0	49*	25	3
CCOC(=O)c1sc(N=CNc2nc(C)c(C(=O)OCC)s2)nc1C	nt	-10	nt	nt	nt
O=C(Nc1c(-c2ccccc2)[nH][nH]c1=O)c1ccc2ccccc2c1	8	nt	8	nt	-2
O=C(NN=Cc1ccc(OC(F)F)cc1OC(F)F)c1cccc(S(=O)(=O)N2CCOCC2)c1	nt	1	nt	nt	nt
CCN(C(=O)COC(=O)CNC(=O)c1ccc2ccccc2c1)C1CCS(=O)(=O)C1 (configuration not stated)	0	1	47*	-8	4
CC(OC(=O)c1ccc([N+](=O)[O-])s1)C(=O)NC1CCCCC1C (configuration not stated)	11	23*	-4	2	1
O=C(CCc1ccc(O)c(O)c1)N/N=C/c1ccc2c(c1)OCO2	12	nt	13	9	33*
